Laboratory results as given in ChEMBL document CHEMBL1926586, “A new class of antimalarial dioxanes obtained through a simple two-step synthetic approach: rational design and structure-activity relationship studies” (J Med Chem, 2011).

Experiments:
Plasmodium falciparum [1] = assay: Antimalarial activity against chloroquine-sensitive Plasmodium falciparum D10 infected in human type A-positive red blood cells assessed as parasite lactate dehydrogenase activity after 72 hrs by spectrophotometric analysis; type: functional, organism-based; details: D10, 72 h
Method in brief: (§1)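 Parasites were cultured in human type A-positive red blood cells at 5% hematocrit. Medium was RPMI 1640 with 1% AlbuMax, 0.01% hypoxanthine, 20 mM Hepes and 2 mM glutamine. Cultures were held at 37 °C under 1% O2, 5% CO2, 94% N2. Compounds were dissolved in water or DMSO, then diluted in medium. Values are mean ± SD of three experiments in duplicate.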

Plasmodium falciparum [2] = assay: Antimalarial activity against chloroquine-resistant Plasmodium falciparum W2 infected in human type A-positive red blood cells assessed as parasite lactate dehydrogenase activity after 72 hrs by spectrophotometric analysis; type: functional, organism-based; details: W2, 72 h; method in brief: as §1
[3] = Therapeutic index, ratio of IC50 for human HMEC1 cells to IC50 for chloroquine-resistant Plasmodium falciparum W2; type: cell-based; details: read-out: Ratio IC50
[4] = Cytotoxicity against human HMEC1 cells after 72 hrs by MTT assay; type: cell-based; details: HMEC-1, 72 h

SMILES	IC50 (Plasmodium falciparum [1])	IC50 (Plasmodium falciparum [2])	selectivity ratio [3]	IC50 [4]
COC(=O)[C@H]1CC(C)(C)OO[C@@]1(C)OC (mixture of isomers)	> 30 µM	> 30000 nM		
CC[C@@]1(OC)OOC(C)(C)C[C@@H]1C(=O)OC (mixture of isomers)	> 30 µM	> 30000 nM		
CCCC[C@@]1(OC)OOC(C)(C)C[C@@H]1C(=O)OC (mixture of isomers)	3.7 µM	1500 nM	90	> 384 µM
CCCC[C@]1(OC)OOC(C)(C)C[C@@H]1C(=O)OC (mixture of isomers)	> 30 µM	> 30000 nM		
CCCC[C@]1(C)C[C@H](C(=O)OC)[C@](C)(OC)OO1 (mixture of isomers)	8.5 µM	4900 nM		
CCCC[C@@]1(C)C[C@H](C(=O)OC)[C@](C)(OC)OO1 (mixture of isomers)	12.6 µM	11800 nM		
CCCC[C@]1(C)C[C@H](C(=O)OC)[C@@](C)(OC)OO1 (mixture of isomers)	17.7 µM	8400 nM		
CCCC[C@@]1(C)C[C@H](C(=O)OC)[C@@](C)(OC)OO1 (mixture of isomers)	17.7 µM	6400 nM		
CCCC[C@]1(C)C[C@H](C(=O)OC)[C@](CCCC)(OC)OO1 (mixture of isomers)	4.2 µM	1500 nM		
CCCC[C@@]1(C)C[C@H](C(=O)OC)[C@](CCCC)(OC)OO1 (mixture of isomers)	2.6 µM	1300 nM	90	167 µM
CCCC[C@]1(C)C[C@H](C(=O)OC)[C@@](CCCC)(OC)OO1 (mixture of isomers)	12.3 µM	5000 nM		
CCCCC1(CCCC)C[C@H](C(=O)OC)[C@](C)(OC)OO1 (mixture of isomers)	7.4 µM	2500 nM		
CCCCC1(CCCC)C[C@H](C(=O)OC)[C@@](C)(OC)OO1 (mixture of isomers)	2.6 µM	800 nM	90	98.3 µM
CCCCC1(CCCC)C[C@H](C(=O)OC)[C@](CCCC)(OC)OO1 (mixture of isomers)	2.9 µM	1200 nM	90	108 µM
CCCCC1(CCCC)C[C@H](C(=O)OC)[C@@](CCCC)(OC)OO1 (racemic)	2.3 µM	1200 nM		
CC/C=C/[C@H](CC)C[C@@]1(C)C[C@@H](CC)[C@@H](CC(=O)OC)OO1 [PLAKORTIN]	0.9 µM	400 nM		
